The source of these data is ChEMBL document CHEMBL1125427, “Synthesis of 3-(2-pyridylethyl)benzoxazolinone derivatives: potent analgesic and antiinflammatory compounds inhibiting prostaglandin E2” (1992).

Type in all cases: functional
In assay [1] the test system is Mus musculus. Briefly: The compound was evaluated for inhibition of edema induced by histamine at 10 mg/mL. The method in brief: (§1)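 Female albino mice (22 ± 2 g, local breed), six per group, housed in eights with free food and water, acclimatised at least 2 days. Compound given orally at 100 mg/kg; 60 min later 0.01 mL of the phlogistic agent (histamine or serotonin) injected subcutaneously into the right hind paw plantar surface. Paw edema measured with a dial thickness gauge; effect expressed as percent inhibition.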

Assay [2] has as its system Mus musculus. Nature of the assay: The compound was evaluated for inhibition of edema induced by serotonin at 250 ug/mL. Summed up:
as §1

Assay [3] is filed under the species Mus musculus. Nature of the assay: Analgesic activity in mice. Further details: concentration or dose not given beside the values. The method in brief: (§2)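 Female albino mice (22 ± 2 g, local breed), groups of eight, dosed orally at 100 mg/kg as a suspension in 5% gum arabic syrup. After 1 h, 3% acetic acid was given ip at 300 mg/kg. Stretches were counted over 10 min, starting 5 min after injection. Percent activity = |n − n'|/n × 100 against syrup-only controls (n = 6).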

Assay [4] relates to Mus musculus. Briefly: Gastric ulcerogenic activity at a dose of 100 mg/kg. Summed up: (§3)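 Mice fasted 24 h with water available. Compound in methyl cellulose vehicle given by oral gavage at 0.5 mL/100 g body weight. Animals were killed after 4 h and stomachs examined for lesions under a dissecting microscope. Read-out: ulcer incidence per group of 8 and lesion length (mm/mouse ± SE).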

Assay [5] relates to Mus musculus. Nature of the assay: Gastric ulcerogenic activity at a dose of 20 mg/kg. Summed up:
as §3

Assay [6] concerns Mus musculus. Nature of the assay: Gastric ulcerogenic activity at a dose of 50 mg/kg. The method in brief:
as §3

Assay [7] relates to Mus musculus. Briefly: Intestinal ulcerogenic activity at a dose of 100 mg/kg. The method in brief:
(§4)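 Fed animals were gavaged with compound on 3 consecutive days and killed 24 h after the last dose. Intestines were examined for ulcers. Read-out: ulcer incidence per group of 8 and lesion length (mm/mouse ± SE).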

The subject of assay [8] is Mus musculus. Nature of the assay: Intestinal ulcerogenic activity at a dose of 20 mg/kg. Summed up: as §4
Assay [9] deals with Mus musculus. Briefly: The compound was evaluated for inhibition of edema induced by PGE at […]. Summed up:
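Mice, six per group, dosed orally at 100 mg/kg. After 60 min, PGE2 (20 μg/0.01 mL) was injected subcutaneously into the right hind paw plantar surface. Edema was measured with a dial thickness gauge and the effect expressed as percent inhibition.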

For assay [10], the system named is Mus musculus. Nature of the assay: The compound was evaluated for inhibition of edema induced by arachidonic acid at 1 mg/mL. The method in brief: (§5)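 Mice, six per group, dosed orally at 100 mg/kg. After 60 min, 0.01 mL of phlogistic agent (arachidonic acid or bradykinin) was injected subcutaneously into the right hind paw plantar surface. Edema was measured by dial thickness gauge and the effect expressed as percent inhibition.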

Assay [11] relates to Mus musculus. Nature of the assay: Antiinflammatory activity against CPE in mice following peroral administration of 20 mg/kg. To be noted: route oral. The method in brief:
(§6)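 Female albino mice (22 ± 2 g), six per group, dosed orally. After 60 min, 0.01 mL of 2% carrageenan was injected subcutaneously into the right hind paw plantar surface. Edema was read with a dial thickness gauge 3 h later. ED50 was given in mg/kg po with 95% confidence limits.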

Assay [12] concerns Mus musculus. Nature of the assay: Intestinal ulcerogenic activity at a dose of 50 mg/kg. Summed up: as §4
Assay [13] concerns Mus musculus. Briefly: Gastric ulcerogenic activity at a dose of 50 mg/kg: 8 mice were considered for the test. The method in brief:
as §3

Assay [14] concerns Mus musculus. Briefly: Intestinal ulcerogenic activity at a dose of 100 mg/kg: 8 mice were considered for the test. Summed up: as §4
Assay [15] has as its system Mus musculus. Nature of the assay: Intestinal ulcerogenic activity at a dose of 20 mg/kg: 8 mice were considered for the test. The method in brief: as §4
In assay [16] the test system is Mus musculus. Briefly: Intestinal ulcerogenic activity at a dose of 50 mg/kg: 8 mice were considered for the test. The method in brief: as §4
Assay [17] concerns Mus musculus. Nature of the assay: Gastric ulcerogenic activity at a dose of 100 mg/kg: 8 mice were considered for the test. Summed up: as §3
The subject of assay [18] is Mus musculus. Briefly: The compound was evaluated for inhibition of edema induced by bradykinin at 100 ug/mL. The method in brief:
as §5

Assay [19] relates to Mus musculus. Nature of the assay: Gastric ulcerogenic activity at a dose of 20 mg/kg: 8 mice were considered for the test. Summed up: as §3
For assay [20], the system named is Mus musculus. Nature of the assay: Inhibitory activity against carrageenan induced paw edema in mice. Further details: concentration or dose not given beside the values.
Assay [21] deals with Mus musculus. Nature of the assay: Gastric ulcerogenic activity at a dose of 30 mg/kg. Summed up: as §3
Assay [22] relates to Mus musculus. Nature of the assay: Gastric ulcerogenic activity at a dose of 300 mg/kg. Summed up:
as §3

In assay [23] the test system is Mus musculus. Briefly: Antiinflammatory activity against CPE in mice following peroral administration of 30 mg/kg. The conditions noted are these: route oral. The method in brief: as §6
Assay [24] has as its system Mus musculus. Nature of the assay: Intestinal ulcerogenic activity at a dose of 300 mg/kg. The method in brief:
as §4

For assay [25], the system named is Mus musculus. Briefly: Intestinal ulcerogenic activity at a dose of 30 mg/kg. Summed up:
as §4

For assay [26], the system named is Mus musculus. Briefly: Gastric ulcerogenic activity at a dose of 300 mg/kg: group of 8 mice were considered for the test. Summed up:
as §3

The test system of assay [27] is Mus musculus. Briefly: Gastric ulcerogenic activity at a dose of 30 mg/kg: group of 8 mice were considered for the test. The method in brief: as §3
Assay [28] concerns Mus musculus. Briefly: Intestinal ulcerogenic activity at a dose of 100 mg/kg: group of 8 mice were considered for the test. Summed up:
as §4

The subject of assay [29] is Mus musculus. Nature of the assay: Intestinal ulcerogenic activity at a dose of 300 mg/kg: group of 8 mice were considered for the test. Summed up:
as §4

The subject of assay [30] is Mus musculus. Nature of the assay: Intestinal ulcerogenic activity at a dose of 30 mg/kg: group of 8 mice were considered for the test. Summed up: as §4
Assay [31] deals with Mus musculus. Nature of the assay: Gastric ulcerogenic activity at a dose of 100 mg/kg: group of 8 mice were considered for the test. The method in brief:
as §3

Assay [32] is filed under the species Mus musculus. Nature of the assay: Analgesic activity in mice. Summed up: as §2

Consider `O=c1oc2ccc(Cl)cc2n1CCc1ccncc1`, for which the Inhibition was determined as 11% in the assay on Mus musculus [1]; 13.1% in the assay with Mus musculus [2]; 68% with Mus musculus [9]; 51.2% in the assay on Mus musculus [10]; 9% in the assay with Mus musculus [18]; 68.5% in the assay with Mus musculus [20]. In addition, the Analgesic activity in the assay listed under Mus musculus [3] was determined as 100%. Also, the Lesion length in the assay on Mus musculus [4] worked out at 0.4 mm mice-1; in the assay on Mus musculus [5], 0 mm mice-1; in the assay with Mus musculus [6] it was 0 mm mice-1; with Mus musculus [7] it was 0.15 mm mice-1; in the assay with Mus musculus [8], 0 mm mice-1; with Mus musculus [12] it was 0 mm mice-1. For the same compound, the ED50 in the assay on Mus musculus [11] came to 18.2 mg/kg. Besides, the Ulcer incidence with Mus musculus [13] was 0 number/group; in the assay on Mus musculus [14], 0 number/group; in the assay with Mus musculus [15], 0 number/group; in the assay on Mus musculus [16], 0 number/group; in the assay with Mus musculus [17], 1 number/group; in the assay with Mus musculus [19], 0 number/group.
`O=C(c1ccccc1Cl)c1cc2oc(=O)n(CCc3ccncc3)c2cc1Cl`: the Inhibition with Mus musculus [1] is on record as 9.3%; in the assay with Mus musculus [2], 8.4%; in the assay with Mus musculus [9], 55%; with Mus musculus [10], 43%; in the assay on Mus musculus [18], 12%; with Mus musculus [20], 49.6%. In the assay filed under Mus musculus [3], this compound came in with an Analgesic activity of 92.61%. The Lesion length turned out to be 0 mm mice-1 in the assay with Mus musculus [4]; 0 mm mice-1 with Mus musculus [21]; 0.4 mm mice-1 with Mus musculus [22]; 0 mm mice-1 in the assay on Mus musculus [7]; 0.4 mm mice-1 in the assay with Mus musculus [24]; 0 mm mice-1 in the assay on Mus musculus [25]. Also, the ED50 with Mus musculus [23] is 30 mg/kg. In addition, the Ulcer incidence in the assay on Mus musculus [26] was 1 number/group; with Mus musculus [27], 0 number/group; in the assay on Mus musculus [28], 0 number/group; in the assay on Mus musculus [29] it was 0 number/group; in the assay on Mus musculus [30] it was 0 number/group; with Mus musculus [31] it was 0 number/group.
Take `CC(=O)Oc1ccccc1C(=O)O` [ASPIRIN]: the Analgesic activity in the assay filed under Mus musculus [32] came to 58.26%.
